From ChEMBL document CHEMBL3414442, “Synthesis and biological evaluation of 2,4-diaminopyrimidines as selective Aurora A kinase inhibitors” (Eur J Med Chem, 2015) come the findings set out here.

Active and inactive are the calls of the source. The calls are words filed in the database; no cut-off is given here.

Test [1] is described as follows: Cytotoxicity against human HCT8 cells after 48 hrs by MTT assay. Type of test: functional, cell-based. The conditions noted are these: HCT-8, 48 h. Summed up:
(§1)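 Cells were grown at 37 °C in 5% CO2, plated and left to attach for 4–6 h, then exposed to five concentrations (dissolved in saline) in quadruplicate wells for 48 h. MTT was added for 4 h, formazan was dissolved in DMSO, and A490 was read. IC50 was taken from a log plot of percent of control versus concentration, as the mean of three independent experiments.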

Another test deals with A549. The test is described as follows: Cytotoxicity against human A549 cells after 48 hrs by MTT assay. Type of test: functional, cell-based. The conditions noted are these: A549, 48 h. The gist of the method: as §1
The test system of test [2] is HeLa. The test is described as follows: Cytotoxicity against human HeLa cells after 48 hrs by MTT assay. The class given is functional, cell-based. The gist of the method:
as §1

A further test deals with HepG2. Nature of the test: Cytotoxicity against human HepG2 cells after 48 hrs by MTT assay. Type of test: functional, cell-based. The conditions noted are these: HepG2, 48 h. Summed up:
as §1

The target in test [3] is T1, Aurora kinase A (Homo sapiens) (UniProt O14965).
T1 sequence (whole entry): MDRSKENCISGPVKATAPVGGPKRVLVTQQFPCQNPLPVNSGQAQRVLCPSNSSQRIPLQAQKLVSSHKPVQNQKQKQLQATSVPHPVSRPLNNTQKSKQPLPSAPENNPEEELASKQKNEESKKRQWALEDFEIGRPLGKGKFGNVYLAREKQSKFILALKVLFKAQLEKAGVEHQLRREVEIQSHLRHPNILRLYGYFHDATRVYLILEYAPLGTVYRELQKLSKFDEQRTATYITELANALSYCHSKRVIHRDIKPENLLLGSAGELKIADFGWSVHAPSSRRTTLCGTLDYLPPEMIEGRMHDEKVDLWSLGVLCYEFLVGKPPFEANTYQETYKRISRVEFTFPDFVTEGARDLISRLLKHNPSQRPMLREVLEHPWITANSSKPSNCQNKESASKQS
The test is described as follows: Inhibition of Aurora A in human HeLa cells after 12 hrs by Western blot method. Type of test: cell-based. Summed up:
(§2)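 HeLa cells were treated for 12 h at 10, 25 or 50 nM. They were washed in PBS and lysed in Tris-HCl pH 7.5 buffer with EDTA, NaCl, PMSF and 1% SDS, then boiled for 10 min. Proteins were separated, blotted onto nitrocellulose and probed with antibodies against Aurora A or Aurora B.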

Test [4] addresses T2, Aurora kinase B (Homo sapiens, UniProt Q96GD4). The test is described as follows: Inhibition of Aurora B in human HeLa cells after 12 hrs by Western blot method. Type of test: cell-based. Summed up:
as §2

The target in a further test is T3, Aurora kinase A (Homo sapiens, UniProt O14965).
T3 sequence (O14965 whole entry): T1 sequence (whole entry)
Nature of the test: Inhibition of Aurora A in human HeLa cells after 12 hrs by ELISA method. Type of test: cell-based.

The target in test [5] is T2, Aurora kinase B. The test is described as follows: Inhibition of Aurora B in human HeLa cells after 12 hrs by ELISA method. The class given is cell-based.
The test system of test [6] is HeLa. Nature of the test: Selectivity index, ratio of IC50 for Aurora B in human HeLa cells to IC50 for Aurora A in human HeLa cells. Type of test: cell-based.
Test [7] has as its target T1, Aurora kinase A (Homo sapiens). The test is described as follows: Inhibition of Aurora A in human HeLa cells at. Type of test: cell-based.
The target in test [8] is T2, Aurora kinase B. The test is described as follows: Inhibition of Aurora B in human HeLa cells at. Type of test: cell-based.
For test [9], the target named is T1, Aurora kinase A (Homo sapiens). Nature of the test: Inhibition of Aurora A in human HeLa cells at >10 nM after 12 hrs by ELISA method. The class given is cell-based. Summed up:
(§3)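 HeLa cells were treated for 12 h. A sandwich ELISA used plates coated with anti-human Aurora A or B antibody and an HRP-labelled detection antibody. TMB substrate was added, the reaction was stopped with sulphuric acid, and absorbance was read at 450 nm.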

The target in test [10] is T2, Aurora kinase B. Nature of the test: Inhibition of Aurora B in human HeLa cells at >10 nM after 12 hrs by ELISA method. The class given is cell-based. Summed up:
as §3

Test [11] concerns HeLa. Nature of the test: Induction of cell cycle arrest in human HeLa cells assessed as accumulation at G1 phase at 2 uM after 12 hrs by propidium iodide staining based flow cytometry (reference value: 73%). The class given is functional.
Test [12] concerns HeLa. The test is described as follows: Induction of cell cycle arrest in human HeLa cells assessed as accumulation at S phase at 2 uM after 12 hrs by propidium iodide staining based flow cytometry (reference value: 16.6%). The class given is functional.
Test [13] concerns HeLa. The test is described as follows: Induction of cell cycle arrest in human HeLa cells assessed as accumulation at G2/M phase at 2 uM after 12 hrs by propidium iodide staining based flow cytometry (reference value: 10.2%). The class given is functional.
Test [14] has as its system HeLa. The test is described as follows: Induction of cell cycle arrest in human HeLa cells assessed as accumulation at G1 phase at 5 uM after 12 hrs by propidium iodide staining based flow cytometry (reference value: 73%). The class given is functional.
The subject of test [15] is HeLa. Nature of the test: Induction of cell cycle arrest in human HeLa cells assessed as accumulation at S phase at 5 uM after 12 hrs by propidium iodide staining based flow cytometry (reference value: 16.6%). Type of test: functional.
The subject of test [16] is HeLa. The test is described as follows: Induction of cell cycle arrest in human HeLa cells assessed as accumulation at G2/M phase at 5 uM after 12 hrs by propidium iodide staining based flow cytometry (reference value: 10.2%). The class given is functional.
The test system of test [17] is HeLa. Nature of the test: Induction of cell cycle arrest in human HeLa cells assessed as accumulation at G2/M phase after 12 hrs by propidium iodide staining based flow cytometry. The class given is functional.
For test [18], the system named is HeLa. Nature of the test: Increase in cyclin B1 protein expression in human HeLa cells at 100 nM by Western blot method. The class given is functional, cell-based. Summed up: (§4)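 Lysates were boiled for 10 min and centrifuged. Proteins were separated, transferred to nitrocellulose, probed for cyclin B1 with antibodies and developed.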
The subject of test [19] is HeLa. Nature of the test: Increase in cyclin B1 protein expression in human HeLa cells at 500 nM by Western blot method. The class given is functional, cell-based. The gist of the method:
as §4

T2 sequence (Q96GD4 whole entry): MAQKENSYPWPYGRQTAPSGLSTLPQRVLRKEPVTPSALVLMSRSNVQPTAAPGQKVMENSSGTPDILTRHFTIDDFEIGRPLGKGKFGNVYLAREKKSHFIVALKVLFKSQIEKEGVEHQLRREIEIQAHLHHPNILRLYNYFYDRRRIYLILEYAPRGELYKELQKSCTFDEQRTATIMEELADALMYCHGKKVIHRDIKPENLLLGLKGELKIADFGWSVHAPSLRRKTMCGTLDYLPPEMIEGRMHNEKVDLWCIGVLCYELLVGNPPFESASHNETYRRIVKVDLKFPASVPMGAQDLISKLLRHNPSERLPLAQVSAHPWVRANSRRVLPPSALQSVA

Regarding `CCCNc1nc(Nc2ccc(N3CCN(C)CC3)cc2)ncc1F`, the IC50 in test [1] stood at 50 µM; in the test on A549, 5.1 µM; in the test on HeLa [2], 14.2 µM; in the test with HepG2 it was 35 µM.

`Fc1cnc(Nc2ccc(N3CCOCC3)cc2)nc1NC1CCCC1`: the IC50 in test [1] was found to be 24 µM; in the test with A549 it was 17.3 µM; in the test on HeLa [2], 31.4 µM; with HepG2 it was 36.5 µM.

As for `CN1CCN(c2ccc(Nc3ncc(N)c(NC4CCCC4)n3)cc2)CC1`, the IC50 came out at 4.2 µM in [1], 27 µM in the test with A549, 9.7 µM in the test on HeLa [2] and 18.5 µM in the test with HepG2.

In the case of `CCCNc1nc(Nc2ccc(N3CCOCC3)cc2)ncc1F`, the IC50 in test [1] is 73.9 µM; with A549, 8.8 µM; in the test with HeLa [2], 7.3 µM; with HepG2 it was 20 µM.

Turning to `COc1cc(C(=O)NC2CCN(C)CC2)ccc1Nc1ncc(F)c(NC2CCCC2)n1`, the 50% inhibitory concentration (IC50) worked out at 2.1 µM in test [1]; 2.1 µM in the test on A549; 2.2 µM in the test on HeLa [2]; 4.5 µM in the test with HepG2; 0.043 µM on Aurora kinase A; 0.395 µM on Aurora kinase B [5]. Besides, the inhibition entry (in test [3]; on Aurora kinase B [4]) was “Dose-dependent effect” throughout. Further, the Ratio IC50 in the test on HeLa [6] was determined as 9.

With `CN1CCC(NC(=O)c2ccc(Nc3ncc(Br)c(NC4CCCC4)n3)cc2)CC1`, the IC50 in test [1] came out at 3.6 µM; in the test with A549, 0.5 µM; in the test with HeLa [2], 0.9 µM; with HepG2, 2.4 µM; on Aurora kinase A, 0.012 µM; against Aurora kinase B [5], 0.43 µM. Moreover, the inhibition result (in test [3]; at Aurora kinase B [4]) was “Dose-dependent effect” each time. The inhibition result (in [7]; on Aurora kinase B [8]) was “inactive” in each case. In addition, the inhibition entry (in test [9]; on Aurora kinase B [10]; in the test with HeLa [18]; in the test with HeLa [19]) was “Active” in each case. Further, in the test on HeLa [6], the Ratio IC50 was found to be 35. The Activity in the test on HeLa [11] was 56.2%; in the test on HeLa [12], 10.6%; in the test with HeLa [13], 33.2%; in the test on HeLa [14], 50.5%; in the test with HeLa [15] it was 6%; with HeLa [16], 43.5%. The Activity result in the test with HeLa [17] is “Dose-dependent effect”.

Turning to `COc1cc(C(=O)NC2CCN(C)CC2)ccc1Nc1ncc(Cl)c(NC2CCCC2)n1`, the IC50 came to 4.4 µM in test [1], 5.3 µM in the test on A549, 2.7 µM with HeLa [2] and 9.3 µM in the test with HepG2.

On to `CN1CCN(c2ccc(Nc3ncc(F)c(NC4CCCC4)n3)cc2)CC1`, for which the IC50 came out at 29 µM in test [1], 37.2 µM with A549, 20 µM in the test with HeLa [2] and 25 µM in the test with HepG2.

For the compound `CN1CCC(NC(=O)c2ccc(Nc3ncc(Cl)c(NC4CCCC4)n3)cc2)CC1`, the IC50 came out at 4.6 µM in [1], 1.8 µM in the test with A549, 1.5 µM with HeLa [2] and 2.2 µM in the test with HepG2.

On to `Fc1cnc(Nc2ccc(N3CCOCC3)cc2)nc1NC1CC1`, for which the IC50 in [1] was 40.3 µM; in the test with A549, 8.7 µM; in the test with HeLa [2], 6 µM; in the test on HepG2, 33 µM.

For `O=[N+]([O-])c1cnc(Nc2ccc(N3CCOCC3)cc2)nc1NC1CCCC1`, the IC50 was 20 µM in [1], 63.7 µM in the test with A549, 36.4 µM with HeLa [2] and 21.9 µM in the test on HepG2.

Regarding `CN1CCN(c2ccc(Nc3ncc([N+](=O)[O-])c(NC4CCCC4)n3)cc2)CC1`, the IC50 came out at 53.7 µM in test [1], 4.6 µM with A549, 3.8 µM in the test on HeLa [2] and 5.2 µM in the test on HepG2.

On to `CN1CCC(NC(=O)c2ccc(Nc3ncc([N+](=O)[O-])c(NC4CCCC4)n3)cc2)CC1`, for which the half-inhibitory concentration (IC50) in test [1] was 15.6 µM; in the test on A549, 42.3 µM; in the test on HeLa [2], 21.7 µM; in the test with HepG2, 5.8 µM.

`Cc1cc(Nc2cc(N3CCN(C)CC3)nc(Sc3ccc(NC(=O)C4CC4)cc3)n2)n[nH]1` [TOZASERTIB]: the IC50 is 44.6 µM in test [1], 19.4 µM with A549, 27.3 µM in the test on HeLa [2] and 63.4 µM in the test on HepG2.

`COc1cc(C(=O)NC2CCN(C)CC2)ccc1Nc1ncc(Br)c(NC2CCCC2)n1`: the concentration for half-maximal inhibition (IC50) in test [1] came to 12 µM; with A549, 2.5 µM; with HeLa [2] it was 3.5 µM; with HepG2, 4.9 µM.

Turning to `CN1CCC(NC(=O)c2ccc(Nc3ncc(F)c(NC4CCCC4)n3)cc2)CC1`, the IC50 in test [1] was 16 µM; in the test with A549, 10.3 µM; with HeLa [2], 45.5 µM; in the test with HepG2 it was 10 µM.
